ChEMBL document CHEMBL3272092, “Synthesis and antihypertensive activity of 5-thio-2-pyridinecarboxylic acid derivatives” (J Med Chem, 1978)
The source made the active and inactive calls. The rule behind the calls is not given here.

How the values were obtained:
Rattus norvegicus [1] = assay: Toxicity in spontaneous hypertensive rat model at 100 mg/kg, po administered for 2 to 4 days; format: organism-based; design: dose 100 mg/kg, route oral; details: in vivo
Rattus norvegicus [2] = assay: Antihypertensive activity in spontaneous hypertensive rat model assessed as decrease in blood pressure at 100 mg/kg, po administered for 2 to 4 days measured on day 2 to day 4; format: functional
Summary of the method: (§1)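 SHR, 4–6 per drug, were dosed daily by gavage for 2 or 4 consecutive days in 3% cornstarch, 5% PEG-400 and 1 drop Tween 80 per mL. After 1 h acclimation, systolic pressure was read by tail-cuff (inflated to 250 mmHg, then lowered; pulse reemergence), at least three readings, at 1, 2, 3 and 24 h post-dose. The peak fall is scored: +, <20 mm up to >80 mm.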

Rattus norvegicus [3] = assay: Antihypertensive activity in spontaneous hypertensive rat model assessed as decrease in blood pressure at 30 mg/kg, po administered for 2 to 4 days measured on day 2 to day 4; format: functional
Rattus norvegicus [4] = assay: Toxicity in spontaneous hypertensive rat model assessed as bradycardia at 100 to 200 mg/kg, po administered for 2 to 4 days; format: organism-based; design: route oral; details: in vivo
Summary of the method: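 Heart rate in SHR was counted from tail-cuff pressure pulses after 1 h acclimation. Rats (4–6 per drug) were gavaged daily for 2 or 4 days at 100 mg/kg (sometimes 200 mg/kg) in 3% cornstarch, 5% PEG-400 and 1 drop Tween 80 per mL. Recordings were at 1, 2, 3 and 24 h after each dose.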

Rattus norvegicus [5] = assay: Antihypertensive activity in spontaneous hypertensive rat model assessed as decrease in blood pressure at 200 mg/kg, po administered for 2 to 4 days measured on day 2 to day 4; format: functional; summary of the method: as §1
Canis familiaris [6] = assay: Toxicity in unanesthetized renal hypertensive Mongrel dog model assessed as emesis at 100 mg/kg, po qd measured on day 1 to 4; format: organism-based, Canis lupus familiaris; design: dose 100 mg/kg, route oral; details: in vivo
Canis familiaris [7] = assay: Toxicity in unanesthetized renal hypertensive Mongrel dog model assessed as change in heart rate at 100 mg/kg, po qd measured on day 2; format: organism-based, Canis lupus familiaris; design: dose 100 mg/kg, route oral; details: in vivo
Summary of the method: (§2)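 Heart rate in unanesthetized renal hypertensive dogs was counted manually from the transducer-recorded arterial pressure trace. Oral dosing was once daily as solid in a gelatin capsule. Readings were at 1.5, 3, 6 and 24 h post-dose, and the maximum change per daily session is reported.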

Canis familiaris [8] = assay: Toxicity in unanesthetized renal hypertensive Mongrel dog model assessed as change in heart rate at 100 mg/kg, po qd measured on day 1; format: organism-based, Canis lupus familiaris; design: dose 100 mg/kg, route oral; details: in vivo; summary of the method: as §2
Squirrel monkey [9] = assay: Antihypertensive activity in normotensive squirrel monkey model assessed as decrease in systolic blood pressure at 100 mg/kg, po qd measured on day 4 by sphygmomanometry; format: functional, Saimiri sciureus, Artery
Summary of the method: (§3)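 Restrained squirrel monkeys of either sex with tails warmed by infrared lamp. Systolic pressure was measured indirectly with a tail-base occlusion cuff and pulse transducer. Doses were given daily by gavage as a suspension in 3% cornstarch, 5% PEG-400 and 1 drop Tween 80 per 10 mL. Readings were taken 1.5, 3, 5 and 24 h post-dose. Values are the peak change after each dose, analysed by paired t test.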

Squirrel monkey [10] = assay: Antihypertensive activity in normotensive squirrel monkey model assessed as decrease in systolic blood pressure at 100 mg/kg, po qd measured on day 3 by sphygmomanometry; format: functional, Saimiri sciureus, Artery; summary of the method: as §3
Squirrel monkey [11] = assay: Toxicity in normotensive squirrel monkey model assessed as change in heart rate at 100 mg/kg, po qd measured on day 2; format: organism-based, Saimiri sciureus; design: dose 100 mg/kg, route oral; details: in vivo
Summary of the method: (§4)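 Heart rate in restrained, tail-warmed squirrel monkeys was counted manually from the tail-cuff pressure record. Daily gavage used a suspension in 3% cornstarch, 5% PEG-400 and 1 drop Tween 80 per 10 mL. Monitoring was at 1.5, 3, 5 and 24 h after each dose, and the peak change per administration is reported. Paired t test.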

Squirrel monkey [12] = assay: Antihypertensive activity in normotensive squirrel monkey model assessed as decrease in systolic blood pressure at 100 mg/kg, po qd measured on day 2 by sphygmomanometry; format: functional, Saimiri sciureus, Artery; summary of the method: as §3
Squirrel monkey [13] = assay: Toxicity in normotensive squirrel monkey model assessed as change in heart rate at 100 mg/kg, po qd measured on day 3; format: organism-based, Saimiri sciureus; design: dose 100 mg/kg, route oral; details: in vivo; summary of the method: as §4
Squirrel monkey [14] = assay: Toxicity in normotensive squirrel monkey model assessed as change in heart rate at 100 mg/kg, po qd measured on day 4; format: organism-based, Saimiri sciureus; design: dose 100 mg/kg, route oral; details: in vivo; summary of the method: as §4
Canis familiaris [15] = assay: Antihypertensive activity in unanesthetized renal hypertensive Mongrel dog model assessed as change in mean blood pressure at 100 mg/kg, po qd measured on day 1; format: functional, Canis lupus familiaris
Summary of the method: (§5)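 Unanesthetized renal hypertensive dogs. Arterial pressure was recorded via a hypodermic needle and polyethylene tubing to a pressure transducer. Drug was given orally once daily as solid in a gelatin capsule. Pressure was determined 1.5, 3, 6 and 24 h after each dose, and the maximum change over each daily monitored session is reported.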

Squirrel monkey [16] = assay: Antihypertensive activity in normotensive squirrel monkey model assessed as decrease in systolic blood pressure at 100 mg/kg, po qd measured on day 1 by sphygmomanometry; format: functional, Saimiri sciureus, Artery; summary of the method: as §3
Squirrel monkey [17] = assay: Toxicity in normotensive squirrel monkey model assessed as change in heart rate at 100 mg/kg, po qd measured on day 1; format: organism-based, Saimiri sciureus; design: dose 100 mg/kg, route oral; details: in vivo; summary of the method: as §4
Canis familiaris [18] = assay: Antihypertensive activity in unanesthetized renal hypertensive Mongrel dog model assessed as change in mean blood pressure at 100 mg/kg, po qd measured on day 2; format: functional, Canis lupus familiaris; summary of the method: as §5
Canis familiaris [19] = assay: Antihypertensive activity in unanesthetized renal hypertensive Mongrel dog model assessed as change in mean blood pressure at 60 mg/kg, po qd measured on day 1; format: functional, Canis lupus familiaris
Summary of the method: (§6)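 Conscious renal hypertensive dogs. Blood pressure recorded through a hypodermic needle and tubing to a pressure transducer; heart rate counted by hand. Solid drug given orally once daily in gelatin capsule. Pressures read at 1.5, 3, 6 and 24 h after each dose; maximum changes in pressure and heart rate over each daily session reported.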

Canis familiaris [20] = assay: Antihypertensive activity in unanesthetized renal hypertensive Mongrel dog model assessed as change in mean blood pressure at 60 mg/kg, po qd measured on day 3; format: functional, Canis lupus familiaris; summary of the method: as §6
Squirrel monkey [21] = assay: Antihypertensive activity in normotensive squirrel monkey model assessed as decrease in systolic blood pressure at 30 mg/kg, po qd measured on day 1 by sphygmomanometry; format: functional, Saimiri sciureus, Artery
Summary of the method: (§7)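 Squirrel monkeys of either sex restrained in primate chairs, tails warmed by infrared lamp. Systolic pressure taken indirectly by tail-base occlusion cuff with pulse transducer; heart rate counted by hand from the pressure trace. Daily gavage of a suspension in 3% cornstarch, 5% PEG-400 and 1 drop Tween 80 per 10 mL. Read at 1.5, 3, 5 and 24 h; peak change per dose; paired t test.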

Canis familiaris [22] = assay: Toxicity in unanesthetized renal hypertensive Mongrel dog model assessed as change in heart rate at 60 mg/kg, po qd measured on day 3; format: organism-based, Canis lupus familiaris; design: dose 60 mg/kg, route oral; details: in vivo; summary of the method: as §6
Canis familiaris [23] = assay: Antihypertensive activity in unanesthetized renal hypertensive Mongrel dog model assessed as change in mean blood pressure at 60 mg/kg, po qd measured on day 2; format: functional, Canis lupus familiaris; summary of the method: as §6
Canis familiaris [24] = assay: Toxicity in unanesthetized renal hypertensive Mongrel dog model assessed as change in heart rate at 60 mg/kg, po qd measured on day 1; format: organism-based, Canis lupus familiaris; design: dose 60 mg/kg, route oral; details: in vivo; summary of the method: as §6
Canis familiaris [25] = assay: Toxicity in unanesthetized renal hypertensive Mongrel dog model assessed as change in heart rate at 60 mg/kg, po qd measured on day 2; format: organism-based, Canis lupus familiaris; design: dose 60 mg/kg, route oral; details: in vivo; summary of the method: as §6
Canis familiaris [26] = assay: Toxicity in unanesthetized renal hypertensive Mongrel dog model assessed as emesis at 60 mg/kg, po qd measured on day 1 to 4; format: organism-based, Canis lupus familiaris; design: dose 60 mg/kg, route oral; details: in vivo
Squirrel monkey [27] = assay: Toxicity in normotensive squirrel monkey model assessed as emesis at 100 mg/kg, po qd measured on day 2; format: organism-based, Saimiri sciureus; design: dose 100 mg/kg, route oral; details: in vivo
Squirrel monkey [28] = assay: Toxicity in normotensive squirrel monkey model assessed as change in heart rate at 30 mg/kg, po qd measured on day 1; format: organism-based, Saimiri sciureus; design: dose 30 mg/kg, route oral; details: in vivo; summary of the method: as §7
Squirrel monkey [29] = assay: Toxicity in normotensive squirrel monkey model assessed as emesis at 30 mg/kg, po qd measured on day 1; format: organism-based, Saimiri sciureus; design: dose 30 mg/kg, route oral; details: in vivo

O=C(O)c1ccc(SCCc2ccccc2)cn1
Activity (Rattus norvegicus [1]): Toxic

Cc1cccc(CSc2ccc(C(=O)O)nc2)c1
Activity (Rattus norvegicus [2]): <20 mmHg

CCCCS(=O)(=O)c1ccc(C(=O)O)nc1
Activity (Rattus norvegicus [2]): inactive

CC(Sc1ccc(C(=O)O)nc1)c1cccc(C(F)(F)F)c1 (configuration not stated)
Activity (Rattus norvegicus [2]): >40 mmHg

O=C([O-])c1ccc([S+]([O-])Cc2ccc(Cl)cc2Cl)cn1.[Na+] (configuration not stated)
Activity (Rattus norvegicus [2]): >20 mmHg

O=C([O-])c1ccc(Sc2ccc(Cl)cc2)cn1.[Na+]
Activity (Rattus norvegicus [1]): Toxic
Activity (Rattus norvegicus [3]): <20 mmHg

O=C(O)c1ccc([S+]([O-])c2ccc(Cl)cc2)cn1 (configuration not stated)
Activity (Rattus norvegicus [2]): <20 mmHg

O=C(O)c1ccc([S+]([O-])Cc2cccc(C(F)(F)F)c2)cn1 (configuration not stated)
Activity (Rattus norvegicus [4]): Toxic
Activity (Rattus norvegicus [5]): > 60 mmHg
Activity (Canis familiaris [6]): Non-toxic
Activity (Canis familiaris [7]): 2 bpm
Activity (Rattus norvegicus [2]): >40 mmHg
Activity (Canis familiaris [8]): 10 bpm
Activity (Squirrel monkey [9]): -19 mmHg
Activity (Squirrel monkey [10]): -19 mmHg
Activity (Squirrel monkey [11]): -83 bpm
Activity (Squirrel monkey [12]): -29 mmHg
Activity (Squirrel monkey [13]): -73 bpm
Activity (Squirrel monkey [14]): -33 bpm
Activity (Canis familiaris [15]): -7 mmHg
Activity (Squirrel monkey [16]): -30 mmHg
Activity (Squirrel monkey [17]): -43 bpm
Activity (Canis familiaris [18]): -10 mmHg

O=C([O-])c1ccc(SCc2ccc(Cl)c(Cl)c2)cn1.[Na+]
Activity (Rattus norvegicus [2]): <20 mmHg

O=C(O)c1ccc(SCc2ccccc2Cl)cn1
Activity (Rattus norvegicus [2]): <20 mmHg

O=C(O)c1ccc([S+]([O-])Cc2ccc(Cl)cc2)cn1 (configuration not stated)
Activity (Rattus norvegicus [2]): >20 mmHg

CC(Sc1ccc(C(=O)O)nc1)c1cccc(Cl)c1 (configuration not stated)
Activity (Rattus norvegicus [2]): <20 mmHg

Cc1ccc(CSc2ccc(C(=O)[O-])nc2)cc1.[Na+]
Activity (Rattus norvegicus [2]): <20 mmHg

CCCCc1ccc(C(=O)O)nc1 [FUSARIC ACID]
Activity (Canis familiaris [19]): -50 mmHg
Activity (Canis familiaris [20]): -30 mmHg
Activity (Squirrel monkey [21]): -28 mmHg
Activity (Canis familiaris [22]): 33 bpm
Activity (Canis familiaris [23]): -45 mmHg
Activity (Rattus norvegicus [2]): >60 mmHg
Activity (Squirrel monkey [11]): 10 bpm
Activity (Canis familiaris [24]): 32 bpm
Activity (Squirrel monkey [12]): -53 mmHg
Activity (Canis familiaris [25]): 35 bpm
Activity (Canis familiaris [26]): Toxic
Activity (Squirrel monkey [27]): Non-toxic
Activity (Squirrel monkey [28]): -20 bpm
Activity (Squirrel monkey [29]): Non-toxic

O=C([O-])c1ccc(SCc2cccc(Br)c2)cn1.[Na+]
Activity (Rattus norvegicus [2]): >60 mmHg

O=C([O-])c1ccc([S+]([O-])CCCc2ccccc2)cn1.[Na+] (configuration not stated)
Activity (Rattus norvegicus [2]): <20 mmHg

O=C(O)c1ccc(SCc2cccc(F)c2)cn1
Activity (Rattus norvegicus [2]): >20 mmHg

O=C(O)c1ccc(SCCCc2ccccc2)cn1
Activity (Rattus norvegicus [2]): >20 mmHg
